Compound activity: PubChem, several laboratories
STAT1 activator – increases IFN-gamma driven STAT1 reporter signal. activation (% of control), % at 5.5 µM. NIH 3T3 STAT1-luciferase reporter, luminescence; 100% = IFN-gamma alone, no compound. actives 2.6% (n = 200,000). AID 932;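 active means activation above the screen-wide mean activation plus 3 SD, cut at about 130% in these data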;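 further: raw ratio to IFN-gamma control signal so 100% means no change and 0% no light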
APP 5'UTR act – APP 5'UTR luciferase reporter activation; SH-SY5Y APP 5'UTR luciferase reporter, luminescence; zero percent = DMSO vehicle wells; activation, % at 2 µM; AID 1276; actives 1% (n = 190,000);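 active means activation above a set limit, based on mean plus 3 SD of controls, cut at about 140% in these data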
FLuc inh counter – inhibits firefly luciferase, flagging false hits in luciferase inhibition screens; ATPLite firefly luciferase biochemical luminescence, 10 min; inhibition, % at 10 µM; actives 1.5% (n = 200,000); AID 1006;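 active means inhibition above about 50% when tested at 10 µM, limit read from the data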
FLuc act counter – affects firefly luciferase, flagging false hits in luciferase stimulation screens. P08659. ATPlite luciferase biochemical, luminescence, 10 min; 0 = ATP-free wells, 1 = DMSO control. activation factor at 10 µM. 200,000 tested, under 10 active. AID 1027;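 active means luciferase activation factor, scaled between plate controls, of at least 2 with compound at 10 µM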
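Assay system: Luciferase/luciferin reagent mix; Medium: PBS as buffer for the ATP substrate; Dosing: test compounds dosed from 2 mM stocks in 100% DMSO; Times: 10 min, room temperature; Signal: luminescence from luciferase reaction; Read-out: luciferase activation; Controls: No-ATP low control, compound-free enzyme-plus-ATP high control.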
Rad51 HR inh – blocks human Rad51 in homologous recombination; Q06609; hRad51 DNA strand exchange, fluorescence dequenching; inhibition, % at 10 µM; actives 0.085% (n = 200,000); AID 1385;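 active means inhibition above 40% at the single screening dose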;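 further: 0% = DMSO control wells and 100% = blanks with heterologous ssDNA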
Target sequence (Q06609 whole entry, looked up): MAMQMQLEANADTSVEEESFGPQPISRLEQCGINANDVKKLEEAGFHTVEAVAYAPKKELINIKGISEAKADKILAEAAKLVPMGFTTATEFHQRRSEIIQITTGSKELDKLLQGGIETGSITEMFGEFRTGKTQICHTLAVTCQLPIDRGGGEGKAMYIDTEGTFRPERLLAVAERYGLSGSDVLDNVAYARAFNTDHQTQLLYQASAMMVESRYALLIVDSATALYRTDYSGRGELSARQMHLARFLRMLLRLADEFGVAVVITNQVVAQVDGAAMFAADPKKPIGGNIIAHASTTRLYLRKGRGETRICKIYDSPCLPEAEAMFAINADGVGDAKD
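Material: human Rad51–ssDNA filaments; Probe or stimulus: labelled 47-mer dsDNA for strand exchange; Doses: single 10 µM dose; Incubation: 37 °C 15-min filament assembly, 30-min compound preincubation, 15-min exchange; Technique: FRET fluorescence dequenching, excitation 485 nm, emission 520 nm; Measure: Fluorescence-based percent inhibition, control- and blank-normalised; Benchmarks: plate control and blank wells.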
NF-kB neuron act – NF-kB expression increase, human neuronal cells; fold change at 12.5 µM; actives 1.6% (n = 190,000); NF-kB reporter expression; stronger effect = higher value; in the data active means fold change above about 3.3
STAT1 activ conf – confirmation of STAT1 signaling activators | shares compounds with STAT1 activator | NIH 3T3 STAT1-luciferase reporter, IFN-gamma potentiation, luminescence; 100% = IFN-gamma EC80 alone, no compound | activation (% of control), % at 5.7 µM | actives 97% (n = 1,200);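 active means activation above a set limit carried over from the earlier primary STAT1 screen, cut at about 140% in these data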;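 further: simple ratio to median IFN-gamma plus DMSO wells so 0% means no light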
NFkB act – activates NF-kappaB, counter-screen to STAT1 activators; shares compounds with STAT1 activator; actives 43% (n = 1,200); activation (% of control), % at 5.7 µM; HEK293T NF-kB luciferase reporter, TNF-alpha stimulated, luminescence; 100% = TNF-alpha with vehicle only;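 active means activation above the mean of solvent-only control wells plus 3 SD, set per campaign, cut at about 130% in these data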;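 further: TNF-alpha given at a submaximal dose yielding about 80% of full reporter signal; values are well signal over median control so 100% means no change and 0% no light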
STAT3 act 2 – activates human STAT3, counter-screen to STAT1 activators. shares compounds with STAT1 activator. U3A cells STAT3-luciferase reporter, IL-6, luminescence; cells lack STAT1; 100 = IL-6 alone, no compound effect. activation (% of control), % at 5.7 µM. actives 46% (n = 1,200). AID 1316;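 active means activation above the solvent-only control well mean plus 3 SD, set per plate batch, cut at about 110% in these data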;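 further: 0% = no luminescence and 100% = median IL-6 plus DMSO wells; higher means more STAT3 reporter activation so hits are non-selective activators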
* marks the source's active call; other numbers are inactive results; . = not tested or not shown. Compounds with a hit are over-represented: about 3.9% of the library has one in this group of screens.

SMILES	STAT1 activator	APP 5'UTR act	FLuc inh counter	FLuc act counter	Rad51 HR inh	NF-kB neuron act	STAT1 activ conf	NFkB act	STAT3 act 2
c1ccc(-c2cc(-c3nc(-c4ccccn4)no3)c3ccccc3n2)cc1	103	-2	.	.	-8	.	.	.	.
COc1ccc2nc(-c3ccccc3)[nH]c2c1	153*	178*	74*	0.3	5	5.5*	199*	124	104
COC(=O)c1ccccc1NC(=O)COC(=O)c1ccccc1N=Nc1ccc(N(C)C)cc1	108	25	17	0.8	13	1.4	.	.	.
Cc1ccc(OCc2ccc(Br)cc2)c([N+](=O)[O-])n1	154*	156*	22	0.8	11	3.8*	175*	141*	118*
CC(NC(=S)Nc1ccc(Cl)cc1)C(c1ccccc1)N1CCOCC1 (stereo not drawn)	92	3	-3	1	.	0.98	.	.	.
O=C(Cn1ccc(C(F)(F)F)n1)N/N=C/c1ccc(N2CCOCC2)cc1	103	0	-5	1	1	1.1	.	.	.
Cc1ccc(CNC(=O)CCC2CCCN(Cc3cc4ccccc4o3)C2)o1 (stereo not drawn)	.	.	.	.	13	.	.	.	.
COc1ccccc1/C=N\N=C(\N)c1ccccn1	162*	57	28	0.7	.	2.7	190*	124	108
O=S(=O)(c1ccc(-c2csc(-c3cccnc3)n2)cc1)N1CCOCC1	103	0	-3	1	13	1.4	.	.	.
Nc1ccc(N(CCO)CCO)cc1	102	3	-5	1.1	1	0.76	.	.	.
CC1(C)Cc2c(sc3nc4n(-c5ccccc5)cnn4c(=O)c23)CO1	.	.	.	.	16	.	.	.	.
O=C(Nc1ncc(Cc2cccc(C(F)(F)F)c2)s1)C1CCCO1 (stereo not drawn)	.	.	.	.	10	.	.	.	.
c1ccc(Cn2c(-c3ccco3)nc3nc4ccccc4nc32)cc1	152*	61	11	0.9	-9	2.1	158*	127	115*
O=c1c(C=NCCN2CCNCC2)c(-c2ccccc2)[nH]n1-c1ccc([N+](=O)[O-])cc1	168*	8	-3	1	-5	1.8	145*	125	120*
Cn1c(SCC(=O)O)nnc1-c1ccc2ncccc2c1	.	.	.	.	19	.	.	.	.
c1ccc(-c2noc(-c3ccc4ccccc4c3)n2)cc1	151*	150*	68*	0.3	1	3	184*	76	91
CC(=O)Nc1ccccc1C(=O)C(=O)Nc1ccc(C(=O)N2CCOCC2)cc1	100	16	-7	1.1	6	1.2	.	.	.
C=CCn1c(SCC(=O)Nc2ccc(-c3nc4ccc(C)cc4s3)cc2)nnc1-c1ccccc1	156*	146*	48	0.5	-11	1.1	198*	110	94
Cc1sc2nc3c4ccccc4c(NCc4ccco4)nn3c(=O)c2c1C	157*	136*	3	1	-7	3.8*	208*	155*	114*
COc1ccc(-c2nn(-c3ccccc3)cc2N)cc1	165*	79	26	0.7	-4	4*	159*	120	164*
CC(C)COc1ccc(C(=O)N2C(=O)c3ccc(N)cc3C2=O)cc1	.	.	.	.	-10	.	.	.	.
Fc1ccc(-c2nnn(Cc3nc4ccccc4s3)n2)cc1	105	-14	-4	1	-3	1.2	.	.	.
